Activity calls are given as the source filed them. The calls are words filed in the database; no cut-off is given here.
Key:
[1] = tested on: Colletotrichum fragariae; experiment: Antifungal activity against Colletotrichum fragariae by TLC bioautography; format: functional, organism-based
[2] = tested on: Botrytis cinerea; experiment: Fungicidal activity against Botryotinia fuckeliana assessed as growth inhibition at 100 uM after 72 hr by microbioassay; format: functional; conditions: read-out: GI
Outline: (§1)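 Botrytis cinerea tested in a 96-well dose-response microbioassay alongside other fungal strains, after compounds were first screened by TLC bioautography against C. fragariae. Three concentrations were used (1.0, 10.0, 100.0 μM), with captan as positive standard. Growth inhibition was read 72 h after treatment.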

[3] = tested on: Agrostis stolonifera; experiment: Phytotoxic activity against Agrostis stolonifera var. Penncross at 0.1 to 1000 uM; format: functional, organism-based
Outline: (§2)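 Germination phytotoxicity assay on lettuce (Lactuca sativa cv. Iceberg, dicot) and bent grass (Agrostis stolonifera cv. Pencross, monocot), with compounds tested across 0.1-1000 μM. Inhibition was scored visually on a 1-5 scale, where 1 is no inhibition and 5 is complete inhibition of germination.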

[4] = tested on: Lactuca sativa; experiment: Phytotoxic activity against Lettuce cv. Iceberg (lettuce) at 0.1 to 1000 uM; format: functional, organism-based; outline: as §2
[5] = tested on: Cucumis sativus; experiment: Phytotoxic activity against Cucumis sativus (cucumber) cotyledon disks assessed as electrolyte leakage; format: functional, organism-based
[6] = tested on: Botrytis cinerea; experiment: Fungicidal activity against Botryotinia fuckeliana assessed as growth inhibition at 10 to 100 uM after 72 hr by microbioassay; format: functional, organism-based; outline: as §1

Row | Structure (SMILES) | Activity [1] | inhibition of growth at 100 µM [2] [%] | Activity [3] | Activity [4] | Activity [5] | growth inhibition (GI) [6]
1 | C#CC(C)(C)Oc1ccc(CC(=O)OC)cc1 | Active | – | – | – | – | –
2 | CC(C)CC(=O)N(C)CCc1ccc2c(c1)C=CC(C)(C)O2 | – | 80 | inactive | inactive | – | –
3 | COC(=O)c1ccc2c(c1)C=CC(C)(C)O2 | Active | > 50 | – | – | – | –
4 | CC(C)NCCc1ccc2c(c1)C=CC(C)(C)O2 | inactive | – | inactive | inactive | inactive | –
5 | COc1cc(CCNC(C)C)cc2c1OC(C)(C)C=C2 | inactive | – | inactive | inactive | – | –
6 | CC1(C)C=Cc2cc(CCCO)ccc2O1 | Active | > 50 | – | – | – | –
7 | COC(=O)c1ccc2c(c1)OC(C)(C)C=C2 | Active | > 50 | – | – | – | –
8 | C#CC(C)(C)Oc1ccc(C(=O)OC)cc1 | Active | – | – | – | – | –
9 | COc1cc(CCO)cc2c1OC(C)(C)C=C2 | Active | – | – | – | – | –
10 | CC(C)NCCCc1ccc2c(c1)C=CC(C)(C)O2 | inactive | – | inactive | inactive | – | –
11 | CC1(C)C=Cc2cc(CCO)ccc2O1 | Active | > 50 | inactive | inactive | inactive | –
12 | CC1(C)C=Cc2c(CO)cccc2O1 | Active | – | – | – | – | –
13 | CC1(C)C=Cc2cc(CCN)ccc2O1 | inactive | – | inactive | inactive | – | –
14 | CC(C)NCc1ccc2c(c1)C=CC(C)(C)O2 | inactive | – | inactive | inactive | – | –
15 | C#CC(C)(C)Oc1cccc(C(=O)OC)c1 | Active | – | – | – | – | –
16 | C#CC(C)(C)Oc1ccc(CC(=O)OCC)cc1OC | Active | – | – | – | – | –
17 | COC(=O)CCc1ccc2c(c1)C=CC(C)(C)O2 | Active | – | – | – | – | –
18 | CC(C)NCc1cccc2c1C=CC(C)(C)O2 | inactive | – | inactive | inactive | – | –
19 | CCOC(=O)Cc1cc2c(c(OC)c1)OC(C)(C)C=C2 | Active | – | – | – | – | –
20 | C#CC(C)(C)Oc1ccc(CCC(=O)OC)cc1 | Active | – | – | – | – | –
21 | CC1(C)C=Cc2cc(CO)ccc2O1 [EULATACHROMENE] | Active | 30 | – | – | inactive | –
22 | COC(=O)Cc1ccc2c(c1)C=CC(C)(C)O2 | Active | 30 | inactive | inactive | – | –
23 | COC(=O)c1cccc2c1C=CC(C)(C)O2 | Active | > 50 | – | – | – | –
24 | COC(=O)CCc1ccc(O)cc1 | Active | – | – | – | – | –
25 | CNCCc1ccc2c(c1)C=CC(C)(C)O2 | inactive | – | inactive | inactive | – | –
26 | CC1(C)C=Cc2ccc(CO)cc2O1 | Active | > 50 | – | – | – | –
27 | O=C1C2CC=CCC2C(=O)N1SC(Cl)(Cl)Cl (stereo unspecified) | – | – | – | – | – | Active
28 | CC(C)NCc1ccc2c(c1)OC(C)(C)C=C2 | inactive | – | inactive | inactive | – | –
